pIC50: −log10 of the molar value.
Experiments:
Format in all cases: functional, cell-based
Caco-2 = experiment: Antitumor activity against human Caco-2 cells after 48 hours hrs by SRB assay; conditions: Caco-2, 48 h
How it was run: (§1)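 Seeded cells were exposed to each compound across a broad concentration range for 48 h. Growth was read by sulforhodamine B staining, compared against untreated control. Values are mean ± SEM, n = 3–6.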

MCF7 = experiment: Antitumor activity against human MCF7 cells after 48 hours hrs by SRB assay; conditions: MCF7, 48 h; how it was run: as §1
HT-29 = experiment: Antitumor activity against human HT-29 cells after 48 hours hrs by SRB assay; conditions: HT-29, 48 h; how it was run: as §1

| Structure (SMILES) | pIC50 (Caco-2) | pIC50 (MCF7) | pIC50 (HT-29) |
| --- | --- | --- | --- |
| COc1cc(N)c2ncccc2c1 | < 4.00 | 4.06 | < 4.00 |
| COc1cc(NC(C)CCCN2C(=O)[C@H](C)NC2(C)C)c2ncccc2c1 (stereo partly specified) | 4.15 | 4.37 | < 4.00 |
| COc1cc(NC(C)CCCN2C(=O)CN(C(=O)[C@H](C)N)C2(C)C)c2ncccc2c1 (stereo partly specified) | < 4.00 | 4.70 | 4.33 |
| COc1cc(NC(C)CCCNC(=O)CNC(=O)[C@H](C)N)c2ncccc2c1 (stereo partly specified) | < 4.00 | 4.67 | 4.03 |
| COc1cc(NC(C)CCCNC(=O)C2CCCN2C(=O)[C@@H](C)N)c2ncccc2c1 (stereo partly specified) | 4.19 | 4.82 | < 4.00 |
| FC(F)(F)c1ccc2c(Cl)ccnc2c1 | 4.28 | 4.20 | < 4.00 |
| COc1cc(NC(C)CCCN)c2ncccc2c1 (stereo unspecified) [PRIMAQUINE] | 4.32 | 5.16 | 4.16 |

The remaining lines, values ahead:

| pIC50 (Caco-2) | pIC50 (MCF7) | pIC50 (HT-29) | Structure (SMILES) |
| --- | --- | --- | --- |
| 4.34 | 4.24 | < 4.00 | COc1cc(NC(C)CCCNC(C)=O)c2ncccc2c1 (stereo unspecified) |
| 4.13 | 4.57 | < 4.00 | COc1cc(NC(C)CCCNC(=O)CN2C(=O)[C@H](C)NC23CCCCC3)c2ncccc2c1 (stereo partly specified) |
| 4.24 | 4.42 | < 4.00 | COc1cc(NC(C)CCCNC(=O)CN2C(=O)[C@H](C)NC2(C)C)c2ncccc2c1 (stereo partly specified) |
| 4.22 | < 4.00 | < 4.00 | COc1cc(NC(C)CCCN2C(=O)CN(C(C)=O)C2(C)C)c2ncccc2c1 (stereo unspecified) |
| 4.09 | < 4.00 | < 4.00 | O=C(O)c1cc2ccccc2nc1Cl |

— ChEMBL document CHEMBL1156744, “Anti-tumoral activity of imidazoquines, a new class of antimalarials derived from primaquine” (Bioorg Med Chem Lett, 2009)
